target: Phosphatidylinositol 3-kinase regulatory subunit alpha/4,5-bisphosphate 3-kinase catalytic subunit alpha isoform (Homo sapiens, UniProt P27986+P42336); experiment: Inhibition of PI3K p110alpha/p85alpha
Procedure, shortened: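 Biochemical kinase assay following the kit manufacturer's protocol with a modified kinase buffer (50 mM HEPES pH 7.5, 3 mM MgCl2, 100 mM NaCl, 1 mM EGTA, 0.04% CHAPS, 2 mM TCEP, 0.01 mg/ml BGG); 10 nM enzyme; ATP 50 µM; values are averages of two independent experiments, each in duplicate.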

Chain of Phosphatidylinositol 3-kinase regulatory subunit alpha/4,5-bisphosphate 3-kinase catalytic subunit alpha isoform (P27986 whole entry, canonical isoform): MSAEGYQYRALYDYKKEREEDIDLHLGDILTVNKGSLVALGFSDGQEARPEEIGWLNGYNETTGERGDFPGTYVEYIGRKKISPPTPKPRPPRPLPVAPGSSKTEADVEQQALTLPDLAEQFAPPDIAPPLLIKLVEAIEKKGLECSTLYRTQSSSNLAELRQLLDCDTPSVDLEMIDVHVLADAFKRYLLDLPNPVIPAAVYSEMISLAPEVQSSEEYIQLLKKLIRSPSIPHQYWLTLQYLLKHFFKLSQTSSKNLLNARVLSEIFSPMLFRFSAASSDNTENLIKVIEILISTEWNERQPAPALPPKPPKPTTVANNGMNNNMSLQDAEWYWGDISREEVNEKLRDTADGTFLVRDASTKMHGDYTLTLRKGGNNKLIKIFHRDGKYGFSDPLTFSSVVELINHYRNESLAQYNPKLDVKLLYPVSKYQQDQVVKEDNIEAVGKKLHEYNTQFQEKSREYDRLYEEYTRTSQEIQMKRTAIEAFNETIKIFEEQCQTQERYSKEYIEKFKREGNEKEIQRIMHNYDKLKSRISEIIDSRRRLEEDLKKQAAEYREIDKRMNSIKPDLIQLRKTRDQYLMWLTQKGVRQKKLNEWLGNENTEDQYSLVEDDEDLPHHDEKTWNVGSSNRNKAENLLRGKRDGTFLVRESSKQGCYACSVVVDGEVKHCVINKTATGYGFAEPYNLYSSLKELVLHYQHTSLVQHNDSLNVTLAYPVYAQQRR
Chain of Phosphatidylinositol 3-kinase regulatory subunit alpha/4,5-bisphosphate 3-kinase catalytic subunit alpha isoform (P42336 whole entry, canonical isoform): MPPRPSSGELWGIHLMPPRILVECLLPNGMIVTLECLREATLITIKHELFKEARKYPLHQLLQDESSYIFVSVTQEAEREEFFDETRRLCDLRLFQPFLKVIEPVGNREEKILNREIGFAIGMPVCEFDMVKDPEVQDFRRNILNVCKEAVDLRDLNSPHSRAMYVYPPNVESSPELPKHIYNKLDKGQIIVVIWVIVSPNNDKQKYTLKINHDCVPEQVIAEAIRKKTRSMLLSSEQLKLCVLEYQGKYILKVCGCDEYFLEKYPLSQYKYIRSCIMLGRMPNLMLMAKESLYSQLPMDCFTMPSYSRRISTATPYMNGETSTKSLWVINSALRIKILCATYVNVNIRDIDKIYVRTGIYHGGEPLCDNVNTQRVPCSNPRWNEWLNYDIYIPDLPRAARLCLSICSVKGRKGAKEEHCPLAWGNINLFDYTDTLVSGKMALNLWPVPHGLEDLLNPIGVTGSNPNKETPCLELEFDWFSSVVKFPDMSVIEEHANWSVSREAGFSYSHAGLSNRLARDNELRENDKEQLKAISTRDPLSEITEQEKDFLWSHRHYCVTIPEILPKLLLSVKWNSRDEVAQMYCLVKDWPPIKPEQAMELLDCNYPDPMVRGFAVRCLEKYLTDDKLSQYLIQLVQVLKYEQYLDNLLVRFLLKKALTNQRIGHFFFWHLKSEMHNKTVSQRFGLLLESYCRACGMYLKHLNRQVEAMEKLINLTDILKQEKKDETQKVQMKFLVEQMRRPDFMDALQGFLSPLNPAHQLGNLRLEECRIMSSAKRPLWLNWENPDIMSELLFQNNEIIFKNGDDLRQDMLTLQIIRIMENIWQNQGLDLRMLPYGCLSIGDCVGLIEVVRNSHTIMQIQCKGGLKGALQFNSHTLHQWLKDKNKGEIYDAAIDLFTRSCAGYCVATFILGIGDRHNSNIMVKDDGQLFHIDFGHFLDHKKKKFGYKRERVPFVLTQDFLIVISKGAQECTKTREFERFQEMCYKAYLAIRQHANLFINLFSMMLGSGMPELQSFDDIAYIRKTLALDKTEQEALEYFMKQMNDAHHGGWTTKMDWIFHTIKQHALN

| IC50 [nM] | SMILES |
| --- | --- |
| 451 | CC(=O)N1CCN(Cc2cn3cc(-c4cccc(O)c4)nc(N4CCOCC4)c3n2)CC1 |
| 444 | Oc1cccc(-c2cn3cc(CN4CCOCC4)nc3c(N3CCOCC3)n2)c1 |
| 639 | OCc1cn2cc(-c3cccc(O)c3)nc(N3CCOCC3)c2n1 |
| 540 | O=C1CN(Cc2cn3cc(-c4cccc(O)c4)nc(N4CCOCC4)c3n2)CCN1 |
| 96 | Cc1cn2cc(-c3cccc(O)c3)nc(N3CCOCC3)c2n1 |

Further lines, the compound ahead of its results:

| SMILES | IC50 [nM] |
| --- | --- |
| Oc1cccc(-c2cn3cc(C(F)(F)F)nc3c(N3CCOCC3)n2)c1 | 108 |
| CCNC(=O)c1cn2cc(-c3cccc4[nH]ncc34)nc(N3CCOCC3)c2n1 | 92 |
| CNC(=O)c1cn2cc(-c3cccc4[nH]ncc34)nc(N3CCOCC3)c2n1 | 110 |
| O=C(NCCN1CCOCC1)c1cn2cc(-c3cccc4[nH]ncc34)nc(N3CCOCC3)c2n1 | 38 |
| Oc1cccc(-c2cn3cc(C4CC4)nc3c(N3CCOCC3)n2)c1 | 340 |

— BindingDB's records for doi:10.1016/j.bmcl.2012.01.074 (Spanish National Cancer Research Centre (Cnio), 2012)
